Among the data in ChEMBL document CHEMBL4354800, “Amphiphilic nebramine-based hybrids Rescue legacy antibiotics from intrinsic resistance in multidrug-resistant Gram-negative bacilli” (Eur J Med Chem, 2019) are Activity, Survival and inhibition values, retold here.

Active and inactive are the calls of the source. No cut-off for these calls is given here.

Series [1] in a line: Toxicity in Galleria mellonella larvae assessed as tolerability by measuring larvae deaths at 100 mg/kg incubated for 96 hrs relative to control. The format is organism-based. The conditions noted are these: in vivo.
Series [2] in a line: Toxicity in Galleria mellonella larvae assessed as tolerability by measuring larvae deaths at 75 mg/kg incubated for 96 hrs relative to control. The conditions noted are these: in vivo. The format is organism-based.
The subject of series [3] is Pseudomonas aeruginosa. Put plainly: Antimicrobial activity against XDR Pseudomonas aeruginosa PA264 infected in Galleria mellonella larvae assessed as survival rate at 25 mg/kg administered 2 hrs post-inoculation measured after 24 hrs relative to control. The format is functional, organism-based.
Series [4] has as its system Pseudomonas aeruginosa. Put plainly: Increase in tetracycline uptake in Pseudomonas aeruginosa PAO1 membrane at 25 uM measured every 1 min for 30 mins by fluorescence based assay. The format is organism-based. The conditions noted are these: Bacterial membrane. The method, boiled down:
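P. aeruginosa PAO1 was grown to OD600 0.6, washed, and resuspended in ¼ volume of 10 mM HEPES, pH 7.2. Cells received varying compound concentrations together with fixed tetracycline. Fluorescence (ex 405 nm, em 535 nm) was recorded every 1 min for 30 min at room temperature. Experiments were done in triplicate and averages reported.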

The test system of series [5] is Pseudomonas aeruginosa. Briefly: Disruption of proton gradient in Pseudomonas aeruginosa PAO1 membrane assessed as inhibition of tetracycline uptake at 25 uM measured every 1 min for 30 mins by fluorescence based assay. The format is organism-based. The conditions noted are these: Bacterial membrane.

COLISTIN [listing 1 of 2 here]: the Activity in series [1] was 90%; in series [2], 70%.

With COLISTIN [listing 2 of 2 here], the Survival in series [3] came to 0%. Besides, the result in series [4] was Active.

As for `N#CC(C#N)=NNc1cccc(Cl)c1`, the inhibition result in series [5] is “Active”.
